The values below come from ChEMBL document CHEMBL1138852, “Arylpiperazinylalkylpyridazinones and analogues as potent and orally active antinociceptive agents: synthesis and studies on mechanism of action” (J Med Chem, 2006).

Test [1] has as its system Mus musculus. Nature of the test: Antinociceptive activity in Swiss Albino mouse at 20 mg/kg, po by hot plate assay measured as licking latency. It is filed as functional. Set-up: unit: s. The gist of the method: (§1)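 Oral dosing in saline or 1% CMC. Mice placed on a surface held at 52.5 ± 0.1 °C; paw-licking latency (s) timed before treatment and at intervals up to 60 min afterwards. Mice with pretest latency below 12 or above 18 s were excluded. Cutoff 45 s.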
In general terms: Thermal pain tests record how soon the animal reacts.

In test [2] the test system is Mus musculus. Description: Antinociceptive activity in Swiss Albino mouse at 20 mg/kg, po by writhing test measured as number of writhes. The format is functional. The gist of the method: (§2)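 Drugs dosed orally 30 min before test, in saline or 1% CMC suspension; yohimbine arm included. 0.6% acetic acid (10 mL/kg) injected i.p., and abdominal constrictions counted for 10 min from 5 min after injection. Values are means of at least two experiments, compared with CMC-treated mice.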

Test [3] relates to Mus musculus. Description: Antagonist effect on compound A-induced antinociception in Swiss Albino mouse at 10 mg/kg, ip. The format is functional. The note with it: route intraperitoneal. The gist of the method:
(§3)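 Mice given antagonist i.p. (yohimbine 3 mg/kg, BRL-44408 1 mg/kg, ARC-239 10 mg/kg) plus compound A 1 mg/kg s.c., or antagonist plus vehicle. Abdominal constriction test: 0.6% acetic acid (10 mL/kg) i.p., stretching movements counted for 10 min beginning 5 min after injection. Groups of 10-15 mice, compared with saline/CMC controls.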

Test [4] deals with Mus musculus. Description: Antinociceptive activity in Swiss Albino mouse at 5 mg/kg, po by writhing test measured as number of writhes. The format is functional. An outline of the steps: as §2
For orientation: In writhing tests, fewer writhes than in controls are read as antinociception.

Test [5] concerns Mus musculus. Nature of the test: Antinociceptive activity in Swiss Albino mouse at 3 mg/kg, po by writhing test measured as number of writhes in presence of yohimbine. It is filed as functional.
Test [6] relates to Mus musculus. Description: Antinociceptive activity in Swiss Albino mouse at 3 mg/kg, po by hot plate assay measured as licking latency. It is filed as functional. An outline of the steps:
as §1

The test system of test [7] is Mus musculus. Nature of the test: Antagonist effect on compound A-induced antinociception in Swiss Albino mouse at 3 mg/kg, ip. Conditions: route intraperitoneal. The format is functional. The gist of the method: as §3
The test system of test [8] is Mus musculus. Nature of the test: Antinociceptive activity in Swiss Albino mouse at 3 mg/kg, ip by abdominal constriction assay. The format is functional, Abdomen. The note with it: route intraperitoneal. An outline of the steps: (§4)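 Acetic acid writhing in mice: 0.6% acetic acid at 10 mL/kg i.p., with stretching movements counted over 10 min starting 5 min after injection. Compound A 1 mg/kg s.c. or antagonists i.p. Drugs in 0.9% saline or dispersed in 1% carboxymethylcellulose. Groups of 10-15 mice, compared against saline/CMC controls.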

Test [9] relates to Mus musculus. Nature of the test: Antinociceptive activity in Swiss Albino mouse at 20 mg/kg, po by writhing test measured as number of writhes in presence of yohimbine. The format is functional. The gist of the method: as §2
In test [10] the test system is Mus musculus. Description: Antinociceptive activity in Swiss Albino mouse at 30 mg/kg, po by writhing test measured as number of writhes. The format is functional. The gist of the method:
as §2

Test [11] has as its system Mus musculus. Nature of the test: Antinociceptive activity in Swiss Albino mouse at 30 mg/kg, po by hot plate assay measured as licking latency. It is filed as functional. The gist of the method: as §1
Test [12] has as its system Mus musculus. Nature of the test: Antinociceptive activity in Swiss Albino mouse at 10 mg/kg, po by writhing test measured as number of writhes. The format is functional. The gist of the method:
as §2

The test system of test [13] is Mus musculus. Description: Antagonist effect on compound A-induced antinociception in Swiss Albino mouse at 1 mg/kg, ip. It is filed as functional. The note with it: route intraperitoneal. The gist of the method:
as §3

For test [14], the system named is Mus musculus. Description: Antinociceptive activity in Swiss Albino mouse at 1 mg/kg, ip by abdominal constriction assay. It is filed as functional, Abdomen. Conditions: route intraperitoneal. The gist of the method:
as §4

The target in test [15] is T1, Alpha-2A adrenergic receptor (Rattus norvegicus, UniProt P22909).
T1 sequence (P22909 whole entry): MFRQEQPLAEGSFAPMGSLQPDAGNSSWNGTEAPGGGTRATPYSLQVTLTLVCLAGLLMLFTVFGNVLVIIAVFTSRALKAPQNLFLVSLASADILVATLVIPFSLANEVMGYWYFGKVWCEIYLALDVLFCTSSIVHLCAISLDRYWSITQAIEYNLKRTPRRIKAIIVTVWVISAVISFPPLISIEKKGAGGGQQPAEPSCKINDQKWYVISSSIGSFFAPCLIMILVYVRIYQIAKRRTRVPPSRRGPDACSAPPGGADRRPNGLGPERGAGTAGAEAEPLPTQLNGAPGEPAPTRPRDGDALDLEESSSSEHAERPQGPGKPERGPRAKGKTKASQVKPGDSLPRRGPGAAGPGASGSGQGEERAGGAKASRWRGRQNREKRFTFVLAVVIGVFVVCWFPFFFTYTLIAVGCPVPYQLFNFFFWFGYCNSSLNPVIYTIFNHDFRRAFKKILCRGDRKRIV
Description: Binding affinity to adrenergic alpha-2A receptor in Sprague-Dawley rat cortical membranes.

Test [16] relates to Mus musculus. Nature of the test: Antinociceptive activity in Swiss Albino mouse at 1 mg/kg, sc by abdominal constriction assay. The format is functional, Abdomen. The note with it: route subcutaneous. The gist of the method: as §4
Test [17] addresses Norepinephrine transporter (Rattus norvegicus, UniProt Q9WTR4). Description: Inhibition of [3H]noradrenaline uptake in Sprague-Dawley rat brain synaptosomes. The format is functional, subcellular. The gist of the method: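 Rat frontal cortex synaptosomes prepared on a sucrose gradient and resuspended in Krebs-type buffer, pH 7.4, with 0.01 mM pargyline. Preincubated 5 min at 37 °C with or without drug, then [3H]-NE added for 6 min. Samples filtered and counted. Active uptake taken as accumulation at 37 °C minus accumulation at 0 °C.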

The species named for test [18] is Mus musculus. Description: Impairment in mouse rotarod test. The format is functional, organism-based. (In general: In the rotarod test animals must keep their balance on a rotating rod.)
A further test deals with Cerebral cortex. Nature of the test: Increase in noradrenaline release in Sprague-Dawley rat cortical membranes. The format is functional.

Several values for one entry are separate records, joined by “and”; a condition that tells them apart may be missing. Equal values may be shown once. Activity calls are given as the source filed them.

Sequence of Norepinephrine transporter (Q9WTR4 whole entry): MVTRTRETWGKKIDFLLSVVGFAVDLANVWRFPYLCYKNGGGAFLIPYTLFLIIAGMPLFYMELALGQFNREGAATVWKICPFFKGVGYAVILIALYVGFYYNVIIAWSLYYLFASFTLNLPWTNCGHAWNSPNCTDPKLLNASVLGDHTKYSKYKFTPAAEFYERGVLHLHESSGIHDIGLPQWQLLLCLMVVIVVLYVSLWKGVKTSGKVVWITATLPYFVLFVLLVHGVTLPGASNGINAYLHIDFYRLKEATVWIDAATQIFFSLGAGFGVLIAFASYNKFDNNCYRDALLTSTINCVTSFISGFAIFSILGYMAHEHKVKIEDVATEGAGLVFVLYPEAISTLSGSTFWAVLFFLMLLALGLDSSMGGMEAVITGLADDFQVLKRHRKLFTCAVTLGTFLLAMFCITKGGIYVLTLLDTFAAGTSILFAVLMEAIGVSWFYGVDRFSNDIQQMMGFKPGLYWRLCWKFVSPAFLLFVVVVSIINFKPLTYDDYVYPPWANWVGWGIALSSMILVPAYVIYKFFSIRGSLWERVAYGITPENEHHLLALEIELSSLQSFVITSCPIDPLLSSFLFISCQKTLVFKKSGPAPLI

On to `O=C1c2ccccc2C(=O)N1CCCN1CCN(c2ccc(F)cc2)CC1`, for which the Activity with Mus musculus [1] was 36.5; in the test with Mus musculus [2], 19.4. The compound `Cc1noc2c(-c3ccccc3)nn(CC(C)CN3CCN(c4cccc(Cl)c4)CC3)c(=O)c12` (centres undefined) yielded an Activity in the test with Mus musculus [2] of 35.5.

In the test on Mus musculus [2], `Cc1noc2c(-c3ccccc3)nnc(SCCCN3CCN(c4ccc(F)cc4)CC3)c12` displayed an Activity of 28.6.

Take `Cc1noc2c(-c3ccccc3N)nn(CCCN3CCN(c4cccc(Cl)c4)CC3)c(=O)c12`: the Activity amounted to 16.5 with Mus musculus [1] and 28 with Mus musculus [2]. Consider `CCOC(=O)CCn1nc(-c2ccccc2)c2onc(C)c2c1=O`, for which the values for the Activity in the test with Mus musculus [1] and with Mus musculus [2] were 17.4 and 32.7, respectively. In the test on Mus musculus [2], `Cc1noc2c(-c3ccccc3)nn(CCCCN3CCN(c4cccc(Cl)c4)CC3)c(=O)c12` had an Activity of 30.6. The same measure, in the same setting: to `Cc1onc2c(=O)n(CCCN3CCN(c4cccc(Cl)c4)CC3)nc(-c3cccs3)c12` belongs 16.2. Turning to `O=C1c2ccccc2C(=O)N1CCCN1CCN(c2cccc(Cl)c2)CC1`, the Activity in the test on Mus musculus [1] is listed as 16.2; in the test with Mus musculus [2] it was 34.9.

In the test on Mus musculus [3], `COc1ccccc1N1CCN(CCN2C(=O)c3ccccc3C(C)(C)C2=O)CC1` returned an Activity of 9.6. Consider `Cc1noc2cnn(CCCCN3CCN(c4cccc(Cl)c4)CC3)c(=O)c12`, for which, in the test with Mus musculus [4], the Activity was 27.2. Regarding `Cc1noc2c(-c3ccc([N+](=O)[O-])cc3)nn(CCCN3CCN(c4cccc(Cl)c4)CC3)c(=O)c12`, in the test on Mus musculus [2], the Activity came out at 26.8.

On to `COC(=O)[C@@H]1[C@H]2C[C@H]3c4[nH]c5ccccc5c4CCN3C[C@@H]2CC[C@@H]1O` [YOHIMBINE], for which the Activity stood at 35.9 with Mus musculus [5], 15.8 with Mus musculus [6], 27.8 in the test on Mus musculus [7] and 28.5 in the test with Mus musculus [8]. `Cc1noc2cnn(CCCN3CCN(c4cccc(Cl)c4)CC3)c(=O)c12`: the Activity in the test with Mus musculus [1] was found to be 27.7; with Mus musculus [9], 27.4; with Mus musculus [2], 11.9. The compound `Cc1cc(C)c2c(-c3ccccc3)nn(CCCN3CCN(c4cccc(Cl)c4)CC3)c(=O)c2n1` returned an Activity in the test on Mus musculus [2] of 18. For the compound `O=C1c2ccccc2C(=O)N1CCN1CCN(c2ccc(F)cc2)CC1`, the Activity in the test with Mus musculus [9] turned out to be 37.9; in the test on Mus musculus [2] it was 22.6.

With `Cc1noc2c(-c3ccccc3)nn(CCN3CCN(c4cccc(Cl)c4)CC3)c(=O)c12`, the Activity with Mus musculus [1] is 15.4; in the test with Mus musculus [9] it was 37.2; in the test on Mus musculus [2], 23.6. `Cc1noc2c(-c3ccccc3[N+](=O)[O-])nn(CCCN3CCN(c4cccc(Cl)c4)CC3)c(=O)c12`: in the test on Mus musculus [2], the Activity is recorded as 31.7. With `Cc1noc2c(-c3ccccc3)nn(CCCN3CCN(c4ccc(F)cc4)CC3)c(=O)c12`, the values for the Activity in the test on Mus musculus [10] and in the test on Mus musculus [11] were 39.2 and 17.6, respectively. Take `Cc1nn(CCCN2CCN(c3cccc(Cl)c3)CC2)c(=O)c2nn(-c3ccccc3)c(C)c12`: the Activity in the test on Mus musculus [2] is on record as 10.3. As to `O=c1c2ccccc2cnn1CCCCN1CCN(c2cccc(Cl)c2)CC1`, the Activity in the test with Mus musculus [2] stood at 28.5. Consider `N#Cc1cccc(N2CCN(CCCn3ncc4ccccc4c3=O)CC2)c1`, for which the Activity in the test with Mus musculus [12] is on record as 17.2. In the case of `CC1c2ccccc2CN1CC1=NCCN1` (centres undefined), the Activity was found to be 33.4 with Mus musculus [13] and 32.9 in the test on Mus musculus [14].

Regarding `Cc1noc2c(-c3ccccc3)nn(CCCN3CCN(c4ccc(Cl)cc4)CC3)c(=O)c12`, the Activity in the test on Mus musculus [2] was determined as 27.1.

With `O=c1c2ccccc2cnn1CCCN1CCN(c2cccc(Cl)c2)CC1`, the Activity in the test on Mus musculus [1] (20 mg/kg) was 28 and 83%; with Mus musculus [9], 31.8; in the test on Mus musculus [2], 8.2. As usually defined, the Ki is the equilibrium dissociation constant of an inhibitor or competing ligand from its target. By IC50 is commonly meant the midpoint of a concentration-inhibition curve. Regarding `Cc1noc2c(-c3ccccc3)nn(CCCN3CCN(c4cccc(Cl)c4)CC3)c(=O)c12`, the Ki in test [15] is > 1000 nM. In addition, the Activity in the test with Mus musculus [16] was 11.6; in the test with Cerebral cortex it was “Dose-dependent effect”. The compound also gave an IC50 in test [17] of 130 nM. Also, the outcome in the test filed under Mus musculus [18] was inactive. In the case of `Cc1noc2c(-c3ccccc3)nn(CCC(=O)N3CCN(c4ccc(Cl)cc4)CC3)c(=O)c12`, the Activity amounted to 17.2 in the test with Mus musculus [1], 45.4 in the test on Mus musculus [9] and 23.5 with Mus musculus [2].

In the case of `Cc1noc2c(-c3ccccc3)nn(CCCN3CCN(c4ccccn4)CC3)c(=O)c12`, the results for the Activity in the test with Mus musculus [10] and in the test on Mus musculus [11] were 30.2 and 15.1, respectively. Consider `Cc1noc2c(-c3ccccc3)nn(CCC(=O)N3CCN(c4cccc(Cl)c4)CC3)c(=O)c12`, for which the Activity was found to be 41.3 with Mus musculus [9] and 22.1 in the test on Mus musculus [2]. In the test on Mus musculus [2], `CC(CN1CCN(c2cccc(Cl)c2)CC1)Cn1ncc2ccccc2c1=O` (centres undefined) gave an Activity of 36.7. Still for that read-out and setting: as for `O=c1c2ccccc2cnn1CCCN1CCN(c2ccc(Cl)cc2)CC1`, the figure is 23.9.
